Reference: ChEMBL document CHEMBL1125125, “Thiazolo[4,5-d]pyrimidine nucleosides. The synthesis of certain 3-beta-D-ribofuranosylthiazolo[4,5-d]pyrimidines as potential immunotherapeutic agents” (J Med Chem, 1990)

What was measured:
YAC-1 [1] = assay: (§1) In vivo effect on murine NK cell activity in isolated CBA/CaJ mice spleen cells and cytotoxicity measured against YAC-1 cells at a targetor ratio 100:1; assay type: functional, Mus musculus
In short: (§2)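 Female CBA/CaJ mice aged 6–8 weeks, two per group, received 150 mg/kg ip in 2% aqueous sodium bicarbonate as 75 mg/kg bid for one day; the placebo was vehicle. After 24 h, spleen cells were pooled and tested against YAC-1 targets in a 4-h 51Cr-release assay, in triplicate, at the stated effector:target ratio.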

Mus musculus [2] = organism: Mus musculus; assay: Ability to activate CBA/CaJ Mice spleen cells to proliferate in vitro by measuring new DNA synthesis in a [3H]thymidine incorporation assay at 0.05 mM; assay type: functional
In short: (§3)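 Spleen cells from CBA/CaJ mice, 1 × 10^5 per 0.2 mL, cultured with compound for 48 h in total. [3H]thymidine (0.5 μCi/0.02 mL) was added after 24 h, then cells were harvested and uptake was counted in a β-counter. Results are CPM as mean ± SD of quadruplicate assays.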

Mus musculus [3] = organism: Mus musculus; assay: Ability to activate CBA/CaJ Mice spleen cells to proliferate in vitro by measuring new DNA synthesis in a [3H]thymidine incorporation assay at 0 mM; assay type: functional; in short: as §3
Semliki Forest virus [4] = assay: Effect against semliki forest virus infection in mice at an ip dose of 200 mg/kg; 3/12; assay type: functional; conditions: route intraperitoneal
In short: (§4)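 Female Swiss Webster mice (about 20 g) received compound or placebo ip in aqueous 2% sodium bicarbonate as half-daily doses at -24 and -18 h before virus. […] Read-outs were survivors/total over 21 days and mean survival time of mice that died. Mice dying within a day or two of dosing were excluded. Significance was by two-tailed Fisher exact test.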

Semliki Forest virus [5] = assay: Effect against semliki forest virus infection in mice at an ip dose of 200 mg/kg; assay type: functional; conditions: route intraperitoneal; in short: as §4
Semliki Forest virus [6] = assay: Effect against semliki forest virus infection in mice at an ip dose of 100 mg/kg; assay type: functional; conditions: route intraperitoneal; in short: as §4
Semliki Forest virus [7] = assay: Effect against semliki forest virus infection in mice at an ip dose of 100 mg/kg; 6/12; assay type: functional; conditions: route intraperitoneal; in short: as §4
Mus musculus [8] = organism: Mus musculus; assay: Ability to activate CBA/CaJ Mice spleen cells to proliferate in vitro by measuring new DNA synthesis in a [3H]thymidine incorporation assay at 0.01 mM; assay type: functional; in short: as §3
YAC-1 [9] = assay: (§5) In vivo effect on murine NK cell activity in isolated CBA/CaJ mice spleen cells and cytotoxicity measured against YAC-1 cells at a targetor ratio 50:1; assay type: functional, Mus musculus; in short: as §2
Mus musculus [10] = organism: Mus musculus; assay: Ability to activate CBA/CaJ Mice spleen cells to proliferate in vitro by measuring new DNA synthesis in a [3H]thymidine incorporation assay at 0.40 mM; assay type: functional; in short: as §3
Mus musculus [11] = organism: Mus musculus; assay: Ability to activate CBA/CaJ Mice spleen cells to proliferate in vitro by measuring new DNA synthesis in a [3H]thymidine incorporation assay at 0.20 mM; assay type: functional; in short: as §3
Mus musculus [12] = assay: Effect against semliki forest virus infection in mice at an ip dose of 100 mg/kg.; assay type: functional; conditions: route intraperitoneal; in short: as §4
YAC-1 [13] = assay: In vivo effect on murine NK cell activity in isolated CBA/CaJ mice spleen cells and cytotoxicity measured against YAC-1 cells at a targetor ratio 100:1.; assay type: functional, Mus musculus; in short: as §2
Mus musculus [14] = assay: Effect against semliki forest virus infection in mice at an ip dose of 200 mg/kg; 2/11; assay type: functional; conditions: route intraperitoneal; in short: as §4
Mus musculus [15] = assay: Effect against semliki forest virus infection in mice at an ip dose of 100 mg/kg; 0/12; assay type: functional; conditions: route intraperitoneal; in short: as §4
YAC-1 [16] = assay: In vivo effect on murine NK cell activity in isolated CBA/CaJ mice spleen cells and cytotoxicity measured against YAC-1 cells at a targetor ratio 50:1.; assay type: functional, Mus musculus; in short: as §2
Mus musculus [17] = assay: Effect against semliki forest virus infection in mice at an ip dose of 200 mg/kg.; assay type: functional; conditions: route intraperitoneal; in short: as §4
Mus musculus [18] = assay: Effect against semliki forest virus infection in mice at an ip dose of 100 mg/kg; 4/9; assay type: functional; conditions: route intraperitoneal; in short: as §4
Mus musculus [19] = assay: Effect against semliki forest virus infection in mice at an ip dose of 200 mg/kg''; 11/11; assay type: functional; conditions: route intraperitoneal; in short: as §4
Semliki Forest virus [20] = assay: Effect against semliki forest virus infection in mice at an ip dose of 200 mg/kg; 9/12; assay type: functional; conditions: route intraperitoneal; in short: as §4
YAC-1 [21] = assay: as §5; assay type: organism-based; conditions: mouse; in short: as §2
YAC-1 [22] = assay: as §1; assay type: organism-based; conditions: mouse; in short: as §2
Semliki Forest virus [23] = assay: Effect against semliki forest virus infection in mice at an ip dose of 100 mg/kg; 11/12; assay type: functional; conditions: route intraperitoneal; in short: as §4
Semliki Forest virus [24] = assay: Effect against semliki forest virus infection in mice at an ip dose of 200 mg/kg; 11/12; assay type: functional; conditions: route intraperitoneal; in short: as §4

Compound	CPM (Mus musculus [2])	CPM (Mus musculus [3])	Mean survival time (Semliki Forest virus [5])	Mean survival time (Semliki Forest virus [6])	Survivors (Semliki Forest virus [7])	CPM (Mus musculus [8])	CPM (Mus musculus [10])	CPM (Mus musculus [11])	Mean survival time (Mus musculus [12])	Cytotoxicity (YAC-1 [13])	Cytotoxicity (YAC-1 [16])	Mean survival time (Mus musculus [17])	Cytotoxicity (YAC-1 [21])	Cytotoxicity (YAC-1 [22])	further results
Nc1nc(O)c2nc(S)n([C@@H]3O[C@H](CO)[C@@H](O)[C@H]3O)c2n1	5372	3633	7.5 days	8 days	50%	3911	40690	23092							% cytotoxicity (YAC-1 [1]): 61.33%; Survivors (Semliki Forest virus [4]): 25%; % cytotoxicity (YAC-1 [9]): 43.53%
Nc1nc2c(nc(Br)n2[C@@H]2O[C@H](CO)[C@@H](O)[C@H]2O)c(=O)[nH]1	4835	5204				4387	16771	9199	7.7 days	45.44%	31.33%	7.1 days			Survivors (Mus musculus [14]): 18%; Survivors (Mus musculus [15]): 0%
Nc1nc(O)c2sc(=S)n(C3O[C@H](CO)[C@@H](O)[C@H]3O)c2n1 (stereo not given in full)	15711	3111				4230	53493	43779	7 days	41.38%	28.89%	>21 days			Survivors (Mus musculus [18]): 44%; Survivors (Mus musculus [19]): 100%
Cn1c(=O)n(C2O[C@H](CO)[C@@H](O)[C@H]2O)c2nc(N)nc(O)c21 (stereo not given in full)	35980	2000	6.3 days	7.7 days	50%	6012	94100	72000					58.8%	57.89%	Survivors (Semliki Forest virus [20]): 75%
Nc1nc2c(sc(=O)n2[C@@H]2O[C@H](CO)[C@@H](O)[C@H]2O)c(=O)[nH]1 [ISATORIBINE]	54150	2000	6 days	8 days		12000	107000	96680					74.8%	67.8%	Survivors (Semliki Forest virus [23]): 92%; Survivors (Semliki Forest virus [24]): 92%
